Columns and labels:
OVCAR-4 = assay: NCI-60 antiproliferative screening; assay type: cell-based; conditions: Homo sapiens, OVCAR-4, read-out: percent inhibition
U251 = assay: NCI-60 antiproliferative screening; assay type: cell-based; conditions: Homo sapiens, U-251, read-out: percent inhibition
PC-3 = assay: NCI-60 antiproliferative screening; assay type: cell-based; conditions: Homo sapiens, PC-3, read-out: percent inhibition
SF-295 = assay: NCI-60 antiproliferative screening; assay type: cell-based; conditions: Homo sapiens, SF-295, read-out: percent inhibition
NCI-H322M = assay: NCI-60 antiproliferative screening; assay type: cell-based; conditions: Homo sapiens, read-out: percent inhibition
HOP-92 = assay: NCI-60 antiproliferative screening; assay type: cell-based; conditions: Homo sapiens, HOP-92, read-out: percent inhibition
EKVX = assay: NCI-60 antiproliferative screening; assay type: cell-based; conditions: Homo sapiens, read-out: percent inhibition
HDAC1 = HDAC1 (Homo sapiens, UniProt Q13547); assay: In vitro HDAC enzyme assay; assay type: biochemical
Sequence of HDAC1 (Q13547 whole entry): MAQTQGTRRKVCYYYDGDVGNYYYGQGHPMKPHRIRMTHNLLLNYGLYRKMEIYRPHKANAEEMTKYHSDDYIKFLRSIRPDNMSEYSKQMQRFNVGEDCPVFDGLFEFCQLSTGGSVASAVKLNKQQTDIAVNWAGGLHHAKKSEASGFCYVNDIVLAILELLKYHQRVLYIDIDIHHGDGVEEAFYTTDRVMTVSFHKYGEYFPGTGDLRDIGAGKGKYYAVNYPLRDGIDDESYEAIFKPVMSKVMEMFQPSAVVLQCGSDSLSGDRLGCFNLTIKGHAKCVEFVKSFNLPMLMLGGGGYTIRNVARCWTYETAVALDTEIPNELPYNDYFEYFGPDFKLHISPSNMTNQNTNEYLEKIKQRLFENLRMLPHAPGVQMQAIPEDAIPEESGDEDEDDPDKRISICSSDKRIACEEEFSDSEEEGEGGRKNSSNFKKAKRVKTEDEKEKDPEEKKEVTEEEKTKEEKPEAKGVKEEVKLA

IGROV1 = assay: NCI-60 antiproliferative screening; assay type: cell-based; conditions: Homo sapiens, IGROV-1, read-out: percent inhibition
SK-OV-3 = assay: NCI-60 antiproliferative screening; assay type: cell-based; conditions: Homo sapiens, SK-OV-3, read-out: percent inhibition
SW-620 = assay: NCI-60 antiproliferative screening; assay type: cell-based; conditions: Homo sapiens, SW-620, read-out: percent inhibition
[1] = system: normal bone marrow cells HS-5; assay: Cell viability assay; assay type: cell-based; conditions: 72 h, read-out: Antiproliferative IC50 HS-5
Outline: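 Cells grown in IMDM with 20% FBS, 100 U per mL penicillin and 100 μg per mL streptomycin, then plated in 96-well format. Test compound exposure was 72 h. Alamar blue solution (1 mM, as added) was then applied for a further 5–6 h, and […] was read at 530/590 nm. Data were normalized to vehicle, as means of three independent measurements (standard errors <20%), and IC50 was calculated.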

DU-145 = assay: NCI-60 antiproliferative screening; assay type: cell-based; conditions: Homo sapiens, DU-145, read-out: percent inhibition
MOLT-4 = assay: NCI-60 antiproliferative screening; assay type: cell-based; conditions: Homo sapiens, MOLT-4, read-out: percent inhibition
HCC-2998 = assay: NCI-60 antiproliferative screening; assay type: cell-based; conditions: Homo sapiens, HCC 2998, read-out: percent inhibition
OVCAR-8 = assay: NCI-60 antiproliferative screening; assay type: cell-based; conditions: Homo sapiens, OVCAR-8, read-out: percent inhibition
HDAC5 = HDAC5 (Homo sapiens, UniProt Q9UQL6); assay: In vitro HDAC enzyme assay; assay type: biochemical
Sequence of HDAC5 (Q9UQL6 whole entry): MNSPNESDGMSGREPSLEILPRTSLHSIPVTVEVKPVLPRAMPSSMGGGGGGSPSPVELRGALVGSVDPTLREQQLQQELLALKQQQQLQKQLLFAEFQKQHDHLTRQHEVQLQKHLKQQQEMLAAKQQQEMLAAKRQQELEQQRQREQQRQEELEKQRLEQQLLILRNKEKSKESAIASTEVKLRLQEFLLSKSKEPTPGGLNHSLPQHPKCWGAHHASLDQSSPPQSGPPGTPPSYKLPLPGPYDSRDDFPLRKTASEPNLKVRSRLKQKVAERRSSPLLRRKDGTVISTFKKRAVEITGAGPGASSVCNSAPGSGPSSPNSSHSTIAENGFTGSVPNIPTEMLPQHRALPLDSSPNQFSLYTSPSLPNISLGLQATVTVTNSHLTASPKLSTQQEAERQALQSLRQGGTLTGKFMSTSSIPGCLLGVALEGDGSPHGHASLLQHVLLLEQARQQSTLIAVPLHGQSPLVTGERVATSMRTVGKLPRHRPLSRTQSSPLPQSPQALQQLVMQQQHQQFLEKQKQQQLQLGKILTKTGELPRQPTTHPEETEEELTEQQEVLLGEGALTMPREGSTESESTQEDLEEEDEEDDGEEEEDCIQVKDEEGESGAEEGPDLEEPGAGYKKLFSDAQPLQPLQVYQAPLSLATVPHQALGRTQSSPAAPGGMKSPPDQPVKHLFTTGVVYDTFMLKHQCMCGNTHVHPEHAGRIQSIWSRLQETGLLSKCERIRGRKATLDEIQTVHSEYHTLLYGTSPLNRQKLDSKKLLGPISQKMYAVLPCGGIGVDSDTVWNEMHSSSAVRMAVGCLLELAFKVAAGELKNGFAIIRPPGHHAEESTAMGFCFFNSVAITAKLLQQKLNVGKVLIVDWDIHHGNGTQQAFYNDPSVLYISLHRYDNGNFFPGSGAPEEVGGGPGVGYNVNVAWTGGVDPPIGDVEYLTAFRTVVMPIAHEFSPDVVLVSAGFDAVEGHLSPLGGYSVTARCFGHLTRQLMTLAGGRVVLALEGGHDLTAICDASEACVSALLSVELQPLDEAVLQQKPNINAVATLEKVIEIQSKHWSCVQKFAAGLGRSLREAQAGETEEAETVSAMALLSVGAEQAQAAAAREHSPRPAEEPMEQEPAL

KM12 = assay: NCI-60 antiproliferative screening; assay type: cell-based; conditions: Homo sapiens, KM12, read-out: percent inhibition
HDAC8 = HDAC8 (Homo sapiens, UniProt Q9BY41); assay: In vitro HDAC enzyme assay; assay type: biochemical
Sequence of HDAC8 (Q9BY41 whole entry): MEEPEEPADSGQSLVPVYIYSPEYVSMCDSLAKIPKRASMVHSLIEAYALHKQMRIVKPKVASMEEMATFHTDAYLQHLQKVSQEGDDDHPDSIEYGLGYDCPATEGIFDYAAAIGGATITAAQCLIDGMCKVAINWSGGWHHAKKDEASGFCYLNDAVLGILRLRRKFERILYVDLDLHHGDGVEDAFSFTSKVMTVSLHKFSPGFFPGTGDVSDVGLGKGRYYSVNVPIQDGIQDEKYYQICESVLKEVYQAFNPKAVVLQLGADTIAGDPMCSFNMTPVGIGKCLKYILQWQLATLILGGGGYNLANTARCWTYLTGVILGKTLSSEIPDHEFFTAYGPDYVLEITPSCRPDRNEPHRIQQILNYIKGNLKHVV

T-47D = assay: NCI-60 antiproliferative screening; assay type: cell-based; conditions: Homo sapiens, T47D, read-out: percent inhibition
HL60 = assay: NCI-60 antiproliferative screening; assay type: cell-based; conditions: Homo sapiens, HL-60, read-out: percent inhibition
HS 578T = assay: NCI-60 antiproliferative screening; assay type: cell-based; conditions: Homo sapiens, read-out: percent inhibition
COLO 205 = assay: NCI-60 antiproliferative screening; assay type: cell-based; conditions: Homo sapiens, COLO 205, read-out: percent inhibition
TK-10 = assay: NCI-60 antiproliferative screening; assay type: cell-based; conditions: Homo sapiens, TK-10, read-out: percent inhibition
[2] = system: melanoma cell line SK-MEL-2; assay: Cell viability assay; assay type: cell-based; conditions: Homo sapiens, SK-MEL-2, 72 h, read-out: Antiproliferative IC50 SK-MEL-2
NCI/ADR-RES = assay: NCI-60 antiproliferative screening; assay type: cell-based; conditions: Homo sapiens, read-out: percent inhibition
SNB-19 = assay: NCI-60 antiproliferative screening; assay type: cell-based; conditions: Homo sapiens, SNB-19, read-out: percent inhibition
ACHN = assay: NCI-60 antiproliferative screening; assay type: cell-based; conditions: Homo sapiens, read-out: percent inhibition
MCF7 = assay: NCI-60 antiproliferative screening; assay type: cell-based; conditions: Homo sapiens, MCF7, read-out: percent inhibition
SNB-75 = assay: NCI-60 antiproliferative screening; assay type: cell-based; conditions: Homo sapiens, SNB-75, read-out: percent inhibition
HT29 = assay: NCI-60 antiproliferative screening; assay type: cell-based; conditions: Homo sapiens, HT-29, read-out: percent inhibition
HCT-116 = assay: NCI-60 antiproliferative screening; assay type: cell-based; conditions: Homo sapiens, HCT-116, read-out: percent inhibition
UACC-62 = assay: NCI-60 antiproliferative screening; assay type: cell-based; conditions: Homo sapiens, UACC-62, read-out: percent inhibition
MDA-MB-468 = assay: NCI-60 antiproliferative screening; assay type: cell-based; conditions: Homo sapiens, MDA-MB-468, read-out: percent inhibition
BT-549 = assay: NCI-60 antiproliferative screening; assay type: cell-based; conditions: Homo sapiens, BT-549, read-out: percent inhibition
SK-MEL-2 = assay: NCI-60 antiproliferative screening; assay type: cell-based; conditions: Homo sapiens, SK-MEL-2, read-out: percent inhibition
NCI-H460 = assay: NCI-60 antiproliferative screening; assay type: cell-based; conditions: Homo sapiens, NCI-H460, read-out: percent inhibition
SK-MEL-28 = assay: NCI-60 antiproliferative screening; assay type: cell-based; conditions: Homo sapiens, SK-MEL-28, read-out: percent inhibition
A498 = assay: NCI-60 antiproliferative screening; assay type: cell-based; conditions: Homo sapiens, A498, read-out: percent inhibition
OVCAR-5 = assay: NCI-60 antiproliferative screening; assay type: cell-based; conditions: Homo sapiens, OVCAR-5, read-out: percent inhibition

## COc1ccc(CN2[C@@H](C(=O)NCCCCCCC(=O)NO)Cc3c([nH]c4ccccc34)[C@@H]2C2CC2)cc1 [Compound 13d, (1S,3R)-1-Cyclopropyl-N-(7-(hydroxyamino)-7-oxoheptyl)-2-(4-methoxybenzyl)-2,3,4,9-tetrahydro-1H-pyrido[3,4-b]indole-3-carboxamide]
OVCAR-4
  inhibition at 10 µM: 59.4%
U251
  inhibition at 10 µM: 100%
PC-3
  inhibition at 10 µM: 80.9%
SF-295
  inhibition at 10 µM: 100%
NCI-H322M
  inhibition at 10 µM: 90.5%
HOP-92
  inhibition at 10 µM: 100%
EKVX
  inhibition at 10 µM: 83.2%
HDAC1
  IC50: 0.00873 ± 0.00046 µM
HDAC1; read-out: Inhibition% (inhibition rate, IR) against HDAC1, at a concentration of 500 nM, duplicate
  inhibition at 0.5 µM: 99.2%
IGROV1
  inhibition at 10 µM: 100%
SK-OV-3
  inhibition at 10 µM: 100%
SW-620
  inhibition at 10 µM: 100%
[1]
  IC50: > 50 µM
DU-145
  inhibition at 10 µM: 90.6%
MOLT-4
  inhibition at 10 µM: 87.8%
HCC-2998
  inhibition at 10 µM: 100%
OVCAR-8
  inhibition at 10 µM: 97.3%
HDAC5
  IC50: > 50 µM
  activity for HDAC5 (in words): no activity
KM12
  inhibition at 10 µM: 87.5%
HDAC8
  IC50: > 50 µM
  activity for HDAC8 (in words): no activity
T-47D
  inhibition at 10 µM: 100%
HL60
  inhibition at 10 µM: 96.6%
HS 578T
  inhibition at 10 µM: 100%
COLO 205
  inhibition at 10 µM: 100%
TK-10
  inhibition at 10 µM: 100%
[2]
  IC50: 0.48 ± 0.01 µM
NCI/ADR-RES
  inhibition at 10 µM: 38%
SNB-19
  inhibition at 10 µM: 93.3%
ACHN
  inhibition at 10 µM: 99.3%
MCF7
  inhibition at 10 µM: 93.6%
SNB-75
  inhibition at 10 µM: 89.8%
HT29
  inhibition at 10 µM: 93.7%
HCT-116
  inhibition at 10 µM: 97.9%
UACC-62
  inhibition at 10 µM: 100%
MDA-MB-468
  inhibition at 10 µM: 95.9%
BT-549
  inhibition at 10 µM: 74.5%
SK-MEL-2
  inhibition at 10 µM: 100%
NCI-H460
  inhibition at 10 µM: 93.6%
SK-MEL-28
  inhibition at 10 µM: 90.2%
A498
  inhibition at 10 µM: 100%
OVCAR-5
  inhibition at 10 µM: 100%

Source: PMC11027041 (RSC Advances, 2024)
